Measurements pooled from the literature.
Compare with care: the assays were run in different laboratories.

CC(C)(C)c1ccc(O)c(CN(Cc2cc(C(C)(C)C)ccc2O)C2CCC(NC(N)=O)CC2)c1 (centres unmarked) — clearance (male C57BL/6 mouse, plasma; intraperitoneal, 25 mg/kg, single dose): 26.7 mL/min/kg
COc1ccc2nc(-c3ccccn3)c(N(C)c3ccc(F)cc3)n2c1 — CL/F (male CD-1 mouse, plasma; oral, 50 mg/kg, fasted): 917 mL/min/kg
Cc1nn2c(-c3c(C)nn(C)c3-c3ccc(C(F)(F)F)cc3)nc(CO)c2c(=O)[nH]1 — clearance (male beagle dog, plasma; intravenous, 1 mg/kg): 1.3 mL/min/kg
COCc1nn(Cc2ccc(Cn3ccccc3=O)cc2)cc1C(=O)NCc1nccc(OC)c1F — Cmax (male beagle dog, plasma; oral, 1 mg/kg): 284 ng/mL
CC[C@@H]1CN(C(=O)NCC(F)(F)F)C[C@@H]1c1cnc2cnc3[nH]ccc3n12 — CL/F (beagle dog, plasma; oral, 1 mg/kg, single dose): 29.3 mL/min/kg
Oc1c(-n2ccnn2)cnn1-c1cc(N2CCOCC2)ncn1 — clearance (female dog, blood; intravenous, 3 mg/kg): 18.3 mL/min/kg
COc1cc2c3c(n(CCCN4CCOCC4)c(=O)c2cc1OC)-c1cc2c(cc1C3=O)OCO2 — Cmax (male beagle dog, plasma; intravenous, 100 mg/m², infusion): 461 ng/mL
C[C@@H]1[C@H](O)[C@@H](C)/C=C/C=C/C=C/C=C/C=C/C=C/C=C/[C@H](O[C@@H]2O[C@H](C)[C@@H](O)[C@H](N)[C@@H]2O)C[C@@H]2O[C@](O)(C[C@@H](O)C[C@@H](O)[C@H](O)CC[C@@H](O)C[C@@H](O)CC(=O)O[C@H]1C)C[C@H](O)[C@H]2C(=O)O — haemolysis (haemolysis; rabbit; 64 µg/mL, 1 h): 100%
CC(C)Oc1c(NC(=O)c2ccc(NC(=O)[C@H](CC(N)=O)NC(=O)c3ccc(NC(=O)c4ccc(C#N)cc4)cc3)cc2)ccc(C(=O)Nc2ccc(C(=O)O)cc2)c1O — C0 (male CD-1 mouse, plasma; intravenous, 5 mg/kg, single dose): 2940 ng/mL
CCn1c(=O)c(-c2cc(NC(=O)Nc3ccccc3)c(F)cc2Br)cc2cnc(NC)cc21 — Cmax (beagle dog, plasma; oral, 5 mg/kg, single dose): 544 ng/mL
COc1cc(OC)c2nccc(N3CCc4c(cc(Cn5ccnc5)cc4-c4cn(C)nc4C(F)(F)F)C3=O)c2c1 — C0 (male CD-1 mouse, plasma; intravenous, 3 mg/kg): 1600 ng/mL
C=CC(=O)N1CC2CC(n3nc(-c4ccc(C(=O)Nc5ccccn5)cc4)c4c(N)ncnc43)CC2C1 (centres unmarked) — Tmax (male Wistar rat, plasma; oral, 30 mg/kg): 2 h
CC[C@H](C)[C@@H]1NC(=O)[C@@](C)(NC(=O)[C@H](CCCNC(=N)N)NC(=O)[C@H](CC(C)C)NC(=O)[C@@H](NC(=O)[C@H](CCC(N)=O)NC(=O)[C@H](CC(C)C)NC(C)=O)[C@@H](C)O)CCCC=CCCC[C@@](C)(C(=O)N[C@@H](CC(C)C)C(=O)N[C@@H](Cc2ccc3ccccc3c2)C(N)=O)NC(=O)[C@H](CCCNC(=N)N)NC(=O)[C@H](CCC(N)=O)NC1=O — clearance (male BALB/c mouse, plasma; intravenous, 10 mg/kg): 0.713 mL/min/kg
CCc1cc(C(=O)NC)c2nccc(N3CCc4c(cc(Cn5ccnc5)cc4-c4cn(C)nc4C(F)(F)F)C3=O)c2c1 — C0 (male CD-1 mouse, plasma; intravenous, 3 mg/kg): 7560 ng/mL
COc1ccnc(CNC(=O)c2cn(Cc3ccc(Cn4ccccc4=O)cc3)nc2C(F)(F)F)c1F — Cmax (male beagle dog, plasma; oral, 1 mg/kg): 200 ng/mL
COc1ccc2nccc(N3CCc4c(cc(Cn5ccnc5)cc4-c4cn(C)nc4C(F)(F)F)C3=O)c2c1 — C0 (male CD-1 mouse, plasma; intravenous, 3 mg/kg): 3430 ng/mL
C=CC(=O)Nc1cc(Nc2nccc(Nc3cc(Cl)c(F)cc3C(C)(C)O)n2)c(OC)cc1N1CC[C@@H](N(C)C)C1 — clearance (beagle dog, plasma; intravenous, 1 mg/kg): 30.9 mL/min/kg
